Screening data as filed in PubChem.
This is a sample that favours compounds with a hit; in the whole collection about 1.8% have one here.
PHOSPHO1 block – PHOSPHO1 (human) inhibition | recombinant PHOSPHO1, absorbance phosphatase assay | inhibition, % at 13.3 µM | actives 1.1% (n = 290,000) | AID 1565; in the data active = inhibition above about 60%
Target sequence (Q8TCT1 whole entry, looked up): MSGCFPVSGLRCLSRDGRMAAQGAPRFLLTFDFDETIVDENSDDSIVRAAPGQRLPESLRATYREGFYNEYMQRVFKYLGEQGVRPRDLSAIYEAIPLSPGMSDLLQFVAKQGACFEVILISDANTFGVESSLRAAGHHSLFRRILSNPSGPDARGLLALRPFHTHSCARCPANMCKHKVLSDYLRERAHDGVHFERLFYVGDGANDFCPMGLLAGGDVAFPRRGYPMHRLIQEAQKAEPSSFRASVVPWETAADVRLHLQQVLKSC
TbMetRS inhib – blocks T. brucei methionyl-tRNA synthetase activity. AID 624268. purified T. brucei MetRS, ATP depletion, Kinase-Glo luminescence. actives 0.4% (n = 360,000). inhibition, % at 11.9 µM;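 active = inhibition above a per-plate cutoff of the control wells' mean inhibition plus 3 SD, cut at about 5.5% in these data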;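 note: 0% = DMSO wells median and 100% = median of wells with control inhibitor compound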
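assay system = parasite MetRS enzyme | timing = 15 min preincubation, 2 h reaction, all 25 °C | evaluation = percent inhibition relative to median high and low control wells | medium = HEPES buffer containing pyrophosphatase, BSA, spermine, DTT | compound = single dose, 11.9 µM final nominal, 0.9% final DMSO | detection = Kinase-Glo luminescence, ATP depletion format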
APOBEC3A inh – inhibitors of human APOBEC3A DNA deaminase | inhibition, % at 20 µM | P31941 | actives 0.41% (n = 330,000) | recombinant A3A, FAM/TAMRA ssDNA deamination fluorescence;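 active = at least 40% inhibition at 20 µM here, with at most 30% in a related deaminase screen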;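 note: plate controls were A3A with DMSO for no effect and wells lacking A3A enzyme for full effect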
APOBEC3G inh – APOBEC3G (human) deaminase inhibition. Q9HC16. AID 493012. actives 0.28% (n = 330,000). inhibition, % at 20 µM. recombinant A3G, ssDNA deamination FAM/TAMRA fluorescence;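 active = inhibition of at least 40% at 20 µM, with no more than 30% in the related APOBEC3A deaminase screen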;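 note: plate controls were DMSO wells with A3G for no effect and wells lacking A3G enzyme for full effect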
Target sequence (Q9HC16 whole entry, looked up): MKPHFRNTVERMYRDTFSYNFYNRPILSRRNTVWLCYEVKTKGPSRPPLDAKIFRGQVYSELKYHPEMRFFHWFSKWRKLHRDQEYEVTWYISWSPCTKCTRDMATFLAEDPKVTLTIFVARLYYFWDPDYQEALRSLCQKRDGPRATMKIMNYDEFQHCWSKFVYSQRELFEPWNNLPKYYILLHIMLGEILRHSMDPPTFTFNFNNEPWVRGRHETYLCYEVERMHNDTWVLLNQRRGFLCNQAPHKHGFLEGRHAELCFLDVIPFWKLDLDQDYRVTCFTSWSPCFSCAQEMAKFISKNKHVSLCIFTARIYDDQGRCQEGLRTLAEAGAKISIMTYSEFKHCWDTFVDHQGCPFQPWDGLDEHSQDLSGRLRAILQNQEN
pCIP destab – lowers stability of the mouse p/CIP coactivator protein. F442A p/CIP-EGFP cells, EGFP fluorescence, 16 h. decrease of EGFP signal, % at 10 µM. actives 0.01% (n = 290,000);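 active = EGFP signal decrease of at least 30% at 10 µM or well 3 SD below plate mean, unless failing retest; inactive = the rest, including hits failing retest or dose response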
* marks the source's active call; other numbers are inactive results; / = not tested or not shown.

SMILES	PHOSPHO1 block	TbMetRS inhib	APOBEC3A inh	APOBEC3G inh	pCIP destab
COc1ccc(OCC(O)Cn2c(N)nc3c2c(=O)[nH]c(=O)n3C)cc1 (stereo not given)	60.8*	-0.5	-0.2	-5.6	-13.6
CC[C@H](C)[C@H](NC(N)=O)C(=O)Nc1ccc(OC)c(Cl)c1	28.5	-0.4	8.3	-6.4	-0.4
COc1ccc(-c2csc(Nc3ccccc3)[n+]2Cc2ccccc2)cc1	-7.7	2.2	1.8	0.7	-5.2
CCOc1cc(C)ccc1OCc1nnc(SCC(=O)c2cccc([N+](=O)[O-])c2)n1CC	87.7*	-1.3	-7.1	-3.7	-1.2
Cc1cc(C(F)(F)F)nn1CC(=O)NNC(=S)Nc1ccc(Cl)cc1	90.7*	0.0	-0.7	-1.0	-9.3
Cn1cc([N+](=O)[O-])c(C(=O)N2CCCCCC2)n1	7.5	0.1	-0.7	-6.2	-7.6
O=C(NCc1nc2ccccc2[nH]1)C1=C[C@@H](c2ccccc2)C[C@@H](OCCCCO)O1	47.7	69.6*	-1.8	-14.3	-7.9
COc1ccc(-c2sc(Nc3ccccc3)n[n+]2-c2ccc(F)cc2)c(C)c1C	-1.7	0.6	-1.5	-8.4	-9.4
Nc1nc2ccccc2n1S(=O)(=O)c1ccc(Cl)cc1	/	-2.3	/	/	/
O=C(Nc1ccccc1)C1=C[C@H](c2ccccc2)C[C@H](OCCCCO)O1	/	-0.3	-6.7	-14.4	/
CN(CC(=O)NCCc1ccc(S(N)(=O)=O)cc1)Cc1ccc(Cl)cc1Cl	28.0	0.3	-2.4	-6.8	-16.5
COc1ccccc1N1C(=O)CC(Sc2n[nH]c(-c3cccc(C)c3)n2)C1=O (stereo not given)	80.9*	0.6	-5.2	30.6	-6.4
O=C(CCl)c1ccc(Cc2ncc(C(F)(F)F)cc2Cl)s1	76.7*	-1.1	-2.8	-4.7	4.1
O=C(CCn1cnc2ccccc2c1=O)Nc1cccc(Cl)c1Cl	33.5	-0.7	-2.6	-8.1	-3.2
CCOc1ccccc1-c1n[nH]c(=S)o1	99.7*	-0.6	-7.5	-3.9	6.7
CCCCNC(=O)CC1N=C2c3ccccc3N=C(SCC(=O)Nc3cccc(OC)c3)N2C1=O (stereo not given)	26.3	0.8	3.0	-0.8	-5.2
Cc1ccc(S(=O)(=O)/N=C2/C=C(Sc3ncn[nH]3)C(=O)c3ccccc32)cc1	73.1*	2.5	/	/	-14.5
Cc1cccc(N2C(=O)C3CC3C2=O)c1 (stereo not given)	-4.9	-0.5	-0.1	-4.3	-0.2
O=c1c2[nH]c3ccccc3c2ncn1CCC1=CCCCC1	0.9	0.2	2.7	-0.7	-0.6
Nc1c(C(=O)NC2CC2)sc2nc3c(c(-c4ccco4)c12)CC/C3=C/c1ccco1	81.0*	0.6	/	/	-0.5
O=S(=O)(Nc1cc(Sc2cccc3cccnc23)c(O)c2ccccc12)c1ccccc1	60.3*	/	/	/	3.2
Cc1ccc(/C=c2\sc3nc(-c4ccco4)nn3c2=O)o1	18.6	-0.6	97.4	80.1	-0.4
Cc1ccc(C(=O)CSc2ncn[nH]2)cc1	97.1*	-1.0	-1.2	-4.0	0.1
COc1ccccc1/C=c1\sc2nc(-c3ccccc3OC)nn2c1=O	86.9*	-0.8	-2.3	-4.4	1.2
c1ccc2c(c1)OCC(c1nn3c(Cn4nnc5ccccc54)nnc3s1)O2 (stereo not given)	62.4*	-1.5	2.2	19.3	-7.4
SMILES	PHOSPHO1 block	TbMetRS inhib	APOBEC3A inh	APOBEC3G inh	pCIP destab
Cc1ccc(CSCCNC(=O)c2ccc(C)cc2)cc1	61.8*	-0.4	1.2	-5.9	13.6
CCOC(=O)c1c(S(=O)(=O)NCC2CCN(Cc3cccc(F)c3)CC2)c(C)n(C)c1C	64.9*	-0.2	-2.3	-4.4	1.2
CCOc1ccc(N2C(=O)CC(Sc3nc4ccc(OCC)cc4s3)C2=O)cc1 (stereo not given)	/	0.4	-1.7	-1.0	/
N/C(COc1cccc(C(F)(F)F)c1)=N\NC(=O)c1cccnc1Oc1ccccc1	1.4	-1.4	-2.6	-5.9	11.7
CCOC(=O)C1CCCN(C(=O)C2CCN(S(=O)(=O)CC)CC2)C1 (stereo not given)	60.1*	-0.2	2.4	-2.2	2.7
CCN(CC)C(=O)CSc1nc2c(sc(=S)n2-c2ccccc2)c(=O)n1-c1ccccc1OC	14.1	-0.7	-2.9	-10.5	2.3
COc1ccc(-c2nc(-c3ccccn3)ncc2S(C)(=O)=O)cc1	44.0	0.0	-0.8	-2.5	0.0
CCc1nnc(NC(=O)CN2C(=O)N(C)C3(CCCCC3)C2=O)s1	/	0.1	-1.1	-6.7	/
Cc1ccc(/C=N/NC(=O)CNC(=O)c2cccs2)cc1	66.2*	-0.4	-4.9	-2.2	-6.3
c1ccc2c(c1)ncn2Cc1nnc2sc(-c3ccc4c(c3)OCO4)nn12	66.7*	-0.8	1.0	9.2	-12.6
Brc1ccc(-c2nnc3sc(CNC4CCCC4)cn23)cc1	-20.9	0.0	-3.2	-8.8	-5.8
CCN1CCN(C(c2ccccc2)c2nnnn2Cc2ccc3c(c2)OCO3)CC1 (stereo not given)	61.1*	-0.4	-4.0	-6.6	3.3
CC(NC(=O)C(=O)N1CCOCC1)C(c1cccs1)N1CCN(c2ccc(F)cc2)CC1 (stereo not given)	49.0	-0.3	-1.2	4.1	-3.6
CCN(N=O)[C@@H](Cc1ccccc1)CN(N=O)[C@@H](Cc1ccccc1)CN(C)N=O	34.6	-0.2	3.4	-5.7	-10.3
Cc1ccc(/C=N/n2c(C3CCCCC3)n[nH]c2=S)s1	-4.0	-0.9	-5.1	-4.9	-0.8
CC(Nc1ccc(N2CCOCC2)cc1)C(=O)N1c2ccccc2CC1C (stereo not given)	46.5	0.3	-2.0	-0.1	-2.9
COc1ccc(C(=O)NNC(=S)NC(=O)c2cccnc2)cc1	-4.6	-0.7	1.1	11.3	-5.1
CCn1c(SCC(=O)N/N=C/C(C)=C/c2ccco2)nnc1-c1ccccc1	69.6*	-0.6	-1.8	-1.8	1.0
c1ccc(OCc2nn3c(Cn4nnc5ccccc54)nnc3s2)cc1	82.6*	-0.1	5.2	39.4	18.1
Cn1c(SCC(=O)Nc2ccc3nc(SCC(=O)N4CCCC4)sc3c2)nnc1-c1ccc(N)cc1	67.3*	-1.1	/	/	-1.1
Cc1ccc(-c2csc(Nc3ccc(C(=O)O)cc3)[n+]2Cc2ccccc2)cc1	61.8*	-2.1	-8.0	-1.7	28.4
CC(C)CSc1nc2c(c(=O)[nH]c(=O)n2C)n1CC(O)COc1cccc2ccccc12 (stereo not given)	87.8*	-1.3	/	/	-18.5
O=S(=O)(Nc1ccc(Br)cc1)c1cccc(NC(=S)NCCN2CCOCC2)c1	2.2	-0.6	-3.9	-6.1	-14.4
Cc1c(C(=O)C(=O)N2CCCc3ccccc32)c2ccccc2n1C	-20.6	-0.7	-3.2	-5.6	-5.4
CCOC(=O)C(=O)NCC(c1cccs1)S(=O)(=O)c1ccc(Cl)cc1 (stereo not given)	31.9	-0.2	0.8	-1.7	-1.7
